18 molecules from ChEMBL document CHEMBL3826889, “Symmetrical bis-tertiary amines as novel CXCR4 inhibitors” (2016) can be followed below.

The target in test [1] is C-X-C chemokine receptor type 4 (Homo sapiens) (UniProt P61073). As to the kind of experiment: Displacement of biotinylated TN14003 from CXCR4 CXCL12 binding domain in human MDA-MB-231 cells preincubated for 10 mins followed by biotinylated TN14003 addition measured after 30 mins using streptavidin-conjugated rhodamine by fluorescence microscopic analysis. The test is classed as cell-based. The gist of the method:
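MDA-MB-231 cells, 2 × 10^4 per well, seeded 2 days prior. Compound at 1, 10, 100 or 1000 nM for 10 min at room temperature, then fixed in 4% ice-cold paraformaldehyde and rehydrated in PBS. Then 0.05 μg/mL biotinylated TN14003 for 30 min at RT, PBS washes, streptavidin-rhodamine (1:150) for 30 min at RT. Fluorescence microscopy. EC = lowest concentration giving significant fluorescence reduction vs control; semi-quantitative.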

The subject of the next test is Mus musculus. Put plainly: Antiinflammatory activity against carrageenan-induced paw edema in C57BL/6J mouse assessed as inhibition of edema volume at 300 ug/kg, ip daily administered 30 mins post carrageenan-challenge measured post 2 hrs of last injection. The test is classed as functional. The gist of the method:
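Acute paw inflammation in female C57BL/6J mice: 50 μL λ-carrageenan (1% w/v in saline) injected s.c. into one hind paw, saline into the contralateral paw. Dosing i.p. daily from 30 min after challenge, in 10% DMSO / 90% of 45% (2-hydroxypropyl)-β-cyclodextrin in PBS; vehicle controls. Sacrifice at 74 h post-challenge, 2 h after last dose. Paw thickness by caliper; edema = injected minus contralateral. Suppression % vs vehicle group; 5 mice/group.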
(Carrageenan injected into the paw causes an acute inflammation.)

The test system of the next test is MDA-MB-231. As to the kind of experiment: Inhibition of […]-induced invasion of human MDA-MB-231 cells at 100 nM after 22 hrs by hematoxylin/eosin-staining based matrigel assay. The note with it: MDA-MB-231, 22 h. The test is classed as functional. The gist of the method: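 Invasion chambers with Matrigel-coated 8 μm pore support. MDA-MB-231 cells treated with compound at 100 nM before seeding in the top chamber; CXCL12α at 200 ng/mL in the bottom chamber as chemoattractant. Incubation 22 h, humidified. Non-invading cells swabbed off; invaded cells fixed in methanol and H&E-stained, then counted to give percent invasion.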

Chain of C-X-C chemokine receptor type 4 (Homo sapiens) (P61073 whole entry, the tested form may be a part): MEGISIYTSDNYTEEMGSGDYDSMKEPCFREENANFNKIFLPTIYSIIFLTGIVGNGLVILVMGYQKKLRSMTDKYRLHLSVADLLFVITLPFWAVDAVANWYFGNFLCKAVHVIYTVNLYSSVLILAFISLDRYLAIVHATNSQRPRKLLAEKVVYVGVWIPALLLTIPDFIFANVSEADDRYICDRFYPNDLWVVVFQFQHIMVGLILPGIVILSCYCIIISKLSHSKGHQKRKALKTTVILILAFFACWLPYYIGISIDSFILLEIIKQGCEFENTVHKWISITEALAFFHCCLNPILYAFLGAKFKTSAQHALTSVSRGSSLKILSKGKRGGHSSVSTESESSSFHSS

As for `CN(Cc1ccc(CN(C)Cc2ccccc2Cl)cc1)Cc1ccccc1Cl`, the EC in test [1] is over 1000 nM. Take `N=C(N)NCCC[C@@H]1NC(=O)[C@H](Cc2ccc(O)cc2)NC(=O)[C@H]2CCCN2C(=O)[C@@H](CCCCN)NC(=O)[C@@H](CCCCN)NC(=O)[C@H](CCCNC(=N)N)NC(=O)[C@H](Cc2ccc(O)cc2)NC(=O)[C@H](NC(=O)[C@@H](Cc2ccc3ccccc3c2)NC(=O)[C@H](CCCNC(=N)N)NC(=O)[C@@H](CCCNC(=N)N)NC(=O)c2ccc(F)cc2)CSSC[C@H](C(=O)N[C@H](CCCNC(=N)N)C(N)=O)NC(=O)[C@@H](CCCNC(N)=O)NC1=O` (stereo in doubt): the inhibition in vivo at 0.3 mg/kg in the test on Mus musculus came to 48%. In test [1], `CN(Cc1ccc(CN(C)Cc2cccc(Cl)c2)cc1)Cc1cccc(Cl)c1` came in with an EC of 1000 nM. Take `c1cc(CN2CCCNCCNCCCNCC2)ccc1CN1CCCNCCNCCCNCC1` [PLERIXAFOR]: the EC in test [1] was 1000 nM. This molecule also showed an inhibition at 0.1 µM in the test on MDA-MB-231 of 62%. On to `CN(Cc1ccc(F)cc1)Cc1ccc(CN(C)Cc2ccc(F)cc2)cc1`, for which the EC in test [1] is over 1000 nM.

As to `CN(Cc1ccc(CN(C)c2ccc(F)cc2)cc1)c1ccc(F)cc1`, in test [1], the EC was 100 nM. The molecule further returned an inhibition at 0.1 µM in the test with MDA-MB-231 of 66.4%. In test [1], `CN(Cc1ccc(CN(C)Cc2ccccn2)cc1)Cc1ccccn1` showed an EC of over 1000 nM. The same measure, in the same setting: the figure for `CN(Cc1ccc(CN(C)Cc2cccnc2)cc1)Cc1cccnc1` is over 1000 nM.

As to `COc1cccc(CN(C)Cc2ccc(CN(C)Cc3cccc(OC)c3)cc2)c1`, the EC in test [1] was 10 nM. Further, the inhibition at 0.1 µM in the test with MDA-MB-231 was under 50%. In turn, `c1ccc(CN(Cc2ccc(CN(Cc3ccccc3)CC3CC3)cc2)CC2CC2)cc1` yielded an EC in test [1] of 1000 nM. Molecule `CN(Cc1ccc(CN(C)Cc2ccccc2F)cc1)Cc1ccccc1F` yielded an EC in test [1] of over 1000 nM.

`CN(Cc1ccncc1)Cc1ccc(CN(C)Cc2ccncc2)cc1` registered an EC in test [1] of over 1000 nM.

On to `c1cc(CN2CCOCC2)ccc1CN1CCOCC1`, for which, in test [1], the EC is over 1000 nM. The same measure, in the same setting: the figure for `c1cc(CN2CCCC2)ccc1CN1CCCC1` is 1000 nM. `c1cc(CN2CCCCC2)ccc1CN1CCCCC1` came in with an EC in test [1] of 10 nM. The molecule further registered an inhibition at 0.1 µM in the test on MDA-MB-231 of under 50%. The molecule `CN(Cc1ccc(CN(C)Cc2cccc(F)c2)cc1)Cc1cccc(F)c1` showed an EC in test [1] of over 1000 nM. Still for that read-out and setting: with `CN(Cc1ccc(CN(C)c2ccccc2)cc1)c1ccccc1` the figure was 1000 nM; with `CCN(Cc1ccccc1)Cc1ccc(CN(CC)Cc2ccccc2)cc1`, 1000 nM.

As a reminder, the inhibition in vivo is the drop in the measured response relative to a control, in per cent. What is called inhibition is the percentage by which the read-out fell short of the control. Read a high inhibition as a strong effect.
